Reference: the EternaBench riboswitch data

Tested on: MS2 coat protein
Assay: apparent Kd, MS2 coat protein; higher = weaker binding; RNA-MaP array; FMN 200 µM where present
Procedure, shortened: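 Binding was read on Illumina sequencing-chip clusters where stalled E. coli RNA polymerase had transcribed each design. A titration of SNAP-549-labelled MS2 coat protein began at 0.7 or 1.5 nM and doubled to 3 µM, once without ligand and once with constant ligand, in 100 mM Tris-HCl pH 7.5, 80 mM KCl, 4 mM MgCl2, BSA, DTT, yeast tRNA and Tween-20. The apparent Kd is the median of filtered per-cluster binding-curve fits, based on green signal normalised to red-channel RNA signal and control-cluster median Fmax.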

[1] = designed as: OFF switch for flavin mononucleotide, no ligand
[2] = ligand present: flavin mononucleotide, designed as: OFF switch for flavin mononucleotide
[3] = designed as: ON switch for flavin mononucleotide, no ligand
[4] = ligand present: flavin mononucleotide, designed as: ON switch for flavin mononucleotide

Sequence | apparent Kd [1] | apparent Kd [2] | apparent Kd [3] | apparent Kd [4]
UUCUUACAUGAGGAUCACCCAUGUCAGGAUAUCUCCGCACUGCGCUUGCGCAGUGCAUAGAGAAGGGACAGGCU | 55 nM | 50.2 nM |  | 
UUGACGGCAGGAUAUACAUGAGGAUCACCCAUGUAAAUUUUUCGUUUAACUUGAAUGUGUAGAAGGGCCAAAUU | 19 nM | 20 nM |  | 
UUGAGGCACCAGAAGGACAUGAGGAUCACCCAUGUAGGAUAUGGGCAAGCCGACGUGCGCAGAUUGCUUAGUUGGGUAUCUUCU |  |  | 43.2 nM | 10.4 nM
UUGAUGUCAGGAUAUGCUUAAUAUAUUUUAUUAUAAUAUAUACAUGAGGAUCACCCAUGUAGAAGGGACAUUGU | 28.7 nM | 23.8 nM |  | 
UUGCCUCAGAACAUGAGGAUCACCCAUGUGCUGCGGGCAUCGUAGGAUAUGAUGGUAUGAUACCAUCAGAAGGAUGAUGGUACC |  |  | 6.18 nM | 5.77 nM
UUGCUCAAUUGGGCAGGAACCUCACAUGAGGAUCACCCAUGUCAGGAUAUCCUAGUUUGGACGUAGGAGAAGGGACAGAGUAUC | 157 nM | 152 nM |  | 
UUGGACCUAGGAUAUACAUGAGGAUCACCCAUGUUGGCGCACGCCCACCUGGGCCCGAGUAGAAGGAGGAAUGU | 18.9 nM | 20.3 nM |  | 
UUGGACGUCGUACGAUAUGUAGGAUAUUCCUACAUGAGGAUCACCCAUGUUGACAUGGAAGAAGGACAGAAGGACGAUGUCCAU |  |  | 151 nM | 5.61 nM
UUGGACGUCGUAGGAUAUGCAGGAUAUUCCUACAUGAGGAUCACCCAUGUUGACAUGGAAGAAGGACAGAAGGACGAUGUCCAU |  |  | 11 nM | 5.38 nM
UUGGACGUCGUAGGAUAUGUAGCAUAUUCCUACAUGAGGAUCACCCAUGUUGACAUGGAAGAAGGACAGAAGGACGAUGUCCAU |  |  | 5.61 nM | 5.36 nM
UUGGACGUCGUAGGAUAUGUAGGAGAUUCCUACAUGAGGAUCACCCAUGUUGACAUGGAAGAAGGACAGAAGGACGAUGUCCAU |  |  | 328 nM | 20.4 nM
UUGGACGUCGUAGGAUAUGUAGGAUAUUCCUACAUGAGGAUCACCCAUGUUGACAUGCAAGAAGGACAGAAGGACGAUGUCCAU |  |  | 240 nM | 6.54 nM
UUGGACGUCGUAGGAUAUGUAGGAUAUUCCUACAUGAGGAUCACCCAUGUUGACAUGGAAGAAGGACAGAAGGACGAUAUCCAU |  |  | 289 nM | 5.01 nM
UUGGACGUCGUAGGAUAUGUAGGAUAUUCCUACAUGAGGAUCACCCAUGUUGACAUGGAAGAAGGACAGAAGGAUGAUGUCCAU |  |  | 414 nM | 5.34 nM
UUGGACGUCGUAGGAUAUGUAGGAUAUUCCUACAUGAGGAUCACCCAUGUUGACCUGGAAGAAGGACAGAAGGACGAUGUCCAU |  |  | 64.2 nM | 4.64 nM
UUGGACGUCGUAGGAUAUGUAGGAUAUUCCUACAUGAGGAUCACCCAUGUUGACGUGGAAGAAGGACAGAAGGACGAUGUCCAU |  |  | 55.3 nM | 4.63 nM
UUGGACGUCGUAGGCUAUGUAGGAUAUUCCUACAUGAGGAUCACCCAUGUUGACAUGGAAGAAGGACAGAAGGACGAUGUCCAU |  |  | 173 nM | 4.35 nM
UUGGACGUCGUUGGAUAUGUAGGAUAUUCCUACAUGAGGAUCACCCAUGUUGACAUGGAAGAAGGACAGAAGGACGAUGUCCAU |  |  | 196 nM | 6.05 nM
UUGGACUUCGUAGGAUAUGUAGGAUAUUCCUACAUGAGGAUCACCCAUGUUGACAUGGAAGAAGGACAGAAGGACGAUGUCCAU |  |  | 257 nM | 4.12 nM
UUGGCGACGUAGAAGGGUGACAUGAGGAUCACCCAUGUGCCGAUAUGUCUCGAGAUAUGUCGGCCACAGGAUAUACGUGCCAUC |  |  | 61.7 nM | 38.5 nM
UUGGGACAUGAGGAUCACCCAUGUCAGGAUAUCCCGGCCCGCCCGUGAGGGCGGGCCGGGAGAAGGGACCUUUG | 41 nM | 42.9 nM |  | 
UUGUGCAAAGGAUAUACGUCCGACCUCGUGGAACUGAGAAUACAUGAGGAUCACCCAUGUAGAAGGUUGCCGAG | 11.7 nM | 15.1 nM |  | 
UUGUUACAUGAGGAUCACCCAUGUGAGGAUAUGAGUCAGUCACGGUGACGUGGCUGACUCAGAAGGCACUAUGG | 300 nM | 149 nM |  | 
UUGUUAGGGAGAGGAUAUUGACAUGAGGAUCACCCAUGUAUUUGGGAGUGUUUACUGAAUUCUUACGAGAAGGCUUACGAAAUC | 264 nM | 186 nM |  | 
UUGUUAUAUGUAGGAUAUGCAUAUUGUUAUUAUGCAGAAGGACAUGAGGAUCACCCAUGUAUAUUAUUAUUAUAUAUUAUAUAU | 32 nM | 64.7 nM |  | 
UUGUUGUAUGUAGGAUAUGCGUAUUAUUAUUAUGCAGAAGGACAUGAGGAUCACCCAUGUAUAUUAUUAUUAUAUGUUAUAUAU | 26.2 nM | 36.3 nM |  | 
UUUACGAAAGUCGAACGAUGUAGCAGAAGGACAUGAGGAUCACCCAUGUCAGCUGUAACAGCCAUGUAGGAUAUGCUACAUAAA | 5.78 nM | 5.92 nM |  | 
UUUACGAAAGUCGAACGAUGUAGCAGAAGGACAUGAGGAUCACCCAUGUCAGCUGUAACAGCCAUGUAGGAUAUGCUACAUUUU | 5.37 nM | 6.12 nM |  | 

Sequence | apparent Kd [1] | apparent Kd [2] | apparent Kd [3] | apparent Kd [4]
UUUACUUUGUAGAAGGGUGACAUGAGGAUCACCCAUGUGCGUCGCCUGAAAGACCAGGGUACGCCACAGGAUAUACAAAGUAAG |  |  | 56.5 nM | 40.4 nM
UUUAUAAAUUAGAAGGCGUGAUAAAAUACAAUAAACAUGAGGAUCACCCAUGUGUACCCAUGUUAUGAGGAUAUAGUCAUAUAU |  |  | 462 nM | 377 nM
UUUAUGUCAGGAUAUACAUGAGGAUCACCCAUGUAUAUCUUAAAAUAUACAUGGGAAUGUAGAAGGGACCUCCU | 51 nM | 41 nM |  | 
UUUAUGUCAGGAUAUGAGGAGUAGAACAAUAGUACUACUCCUCAGAAGGGACAUGAGGAUCACCCAUGUUCCUC | 20.7 nM | 91.9 nM |  | 
UUUAUUUCGGCAGGAUAUACAUGUAUAUAUAUUUCUUCAUAUCUUAUUACAUGAGGAUCACCCAUGUAGAAGGGCCUUCUUCUC | 65.6 nM | 80.5 nM |  | 
UUUAUUUUUACAGGAUAUCAUCUAUUUAACUCAUGCACAUGUUUACAUGAGGAUCACCCAUGUUUUGAGAAGGGUAUUGAAACA |  |  | 246 nM | 259 nM
UUUCAGCAAGGAUAUACGGGCUGUGCUUUUCAUUUCUUACAACAUGAGGAUCACCCAUGUAGAAGGUGCAUCUU | 72.5 nM | 111 nM |  | 
UUUCAUUACCCGAAGGAUAUCGCUCUUCCGACAUGAGGAUCACCCAUGUACUAGCCCUCCCUGCUCGAGAAGGUCGCGCGUGAAC |  |  | 103 nM | 67.4 nM
UUUCCGCGAGGAUAUGCGGGCUGUGCUUUUCAUUUCUUACCACAUGAGGAUCACCCAUGUAGAAGGUGCUUCUU | 154 nM | 136 nM |  | 
UUUGGGUGGCUGGAGGAUAUUCUAGUGGUUACAUGAGGAUCACCCAUGUGUCGCGCGGUUCGCGAGGAGAAGGCUGGCGGCCGUU |  |  | 166 nM | 46.2 nM
UUUUAACAUGAGGAUCACCCAUGUGAGGAUAUCGAAAUUUAUAUUAAUAUUAUUAAUUCGAGAAGGCACAUUUU | 117 nM | 117 nM |  | 
UUUUAACAUGAGGAUCACCCAUGUGAGGAUAUCGAAAUUUAUAUUAAUAUUUAUAAUUCGAGAAGGCACAUUUU | 170 nM | 148 nM |  | 
UUUUAACAUGAGGAUCACCCAUGUGAGGAUAUCGAAAUUUAUAUUAAUAUUUAUUAUACGAGAAGGCACAUUUU | 73.6 nM | 97 nM |  | 
UUUUAACAUGAGGAUCACCCAUGUGAGGAUAUCGAUAUUUUUAUUAAUAUUAAUAAAACGAGAAGGCACAUUUU |  | 90.2 nM |  | 
UUUUAACAUGAGGAUCACCCAUGUGAGGAUAUCGUAAUUUUUAUUAAUAUUAAUAAAACGAGAAGGCACAUUUU | 96.6 nM | 81 nM |  | 
UUUUACUAGUAAGGAUAUACUAGCGAUUAGCUUGUAGAAGGUGCAGUCUUAUGUAUAACAUGUUAACAUGAGGAUCACCCAUGU |  |  | 125 nM | 37.6 nM
UUUUCACAUGAGGAUCACCCAUGUGAGGAUAUGGUUUCGCUGGCCGUAGCCAGUGGAACCAGAAGGCGCGUGAU | 60.7 nM | 66.4 nM |  | 
UUUUCGUGAGGAUAUCAGUAGUAAAUAAAUAAAAUUACUACUGAGAAGGCACAUGAGGAUCACCCAUGUUCCUU | 12.7 nM | 22.9 nM |  | 
UUUUGACAUGAGGAUCACCCAUGUCAGGAUAUAGUAGGACAAAUAAAUAAAAGUUCUACUAGAAGGGAUAUGGA | 23.2 nM | 37.5 nM |  | 
UUUUGGCGGGCAGGAUAUACUAAGACAUGAGGAUCACCCAUGUACUUGCAAGAUGUCCGUGUCGAGUAGAAGGGCCAAGCUAUA | 4.97 nM | 7.8 nM |  | 
UUUUUACAUGAGGAUCACCCAUGUCAGGAUAUGUUUAUAUUUUAUUAUUUUAUUUUUUACAGAAGGGACUAUUA | 136 nM | 66.6 nM |  | 
UUUUUACAUGAGGAUCACCCAUGUGAGGAUAUGGAUUCGCUGGCCGUAGCCAGUGGAUCCAGAAGGCGCAUGAU | 82.7 nM | 280 nM |  | 
UUUUUACGAGGAUAUCGUUUUUUUCACAUGAGGAUCACCCAUGUUGUUUAUGUUUCGUUUCGAGAAGGCGUUUGUU | 28.2 nM | 22.1 nM |  | 
UUUUUAUAAUAGAAGGAGGACUUCAUGAGGAUCACCCAUGUGUUAGUACUUAGGAUAUGUAAUAACAUGAGGAUCACCCAUGUC |  |  | 45.3 nM | 45.7 nM
UUUUUAUUUAUAGGAUAUGGAAACAUGAGGAUCACCCAUGUAUGAUAAGAUAAAUUAUGAUAUAGCCAGAAGGAUAUUAUUUUU |  |  | 28.5 nM | 35.9 nM
UUUUUAUUUGCAGGAUAUUGUAUUUUAUUACAUCAAGAAGGGCAUUACAUGAGGAUCACCCAUGUCUUCCUAUGGUUAACUAGU | 12.3 nM | 10.2 nM |  | 
UUUUUAUUUGUAGGAUAUGGAGACAUGAGGAUCACCCAUGUAUGAUAAGCUAAAUUAUGAUGUGGCCAGAAGGAUAUUAUUUUU |  |  | 51.1 nM | 72.6 nM
